In brackets after ≈: the same amount, converted by molar mass. Some results are limits rather than exact numbers.

Test system in the first data set: not listed separately
Briefly: Selectivity index, ratio of CC50 for African green monkey Vero cells to MIC=>90 for Mycobacterium tuberculosis H37Rv ATCC 27294. The class given is toxicity. The conditions noted are these: read-out: Selectivity Index. The method in brief:
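Vero cells in MEM with Earle's salts and 10% FBS, 37 °C, 5% CO₂. Seeded at 1×10⁴ cells/well and recovered 24 h. Exposed to compound at 1000 to 4 μg/mL for 72 h. Viability by MTT. CC50 by Bliss analysis. SI is CC50 divided by MABA MIC against H37Rv ATCC 27294.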
In the case of `COc1ccc(NCCNC(=O)c2c(C)nc3ccc(C)cn23)cc1`, the selectivity ratio came to 4400. Same read-out and setting: the value for `Cc1ccc2nc(C)c(C(=O)NCCNc3ccc(C(C)(C)C)cc3)n2c1` was 1400.

Another data set deals with Mycobacterium tuberculosis. Briefly: Antimycobacterial activity against Mycobacterium tuberculosis H37Rv ATCC 27294 after 7 days by microplate Alamar blue assay. The class given is functional. The conditions noted are these: H37Rv ATCC 27294, 168 h. A digest of the protocol: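 MABA against replicating M. tuberculosis. Cells grown to late log phase (70–100 Klett units) in 7H9 broth with 0.2% glycerol, 0.05% Tween 80 and 10% ADC. They were washed in PBS, filtered (8 µm) and frozen. Twofold compound dilutions received 2×10^5 CFU per well at 37 °C. Tween 80 and Alamar blue were added on day 7, then 16–24 h more. Fluorescence read at 530/590 nm. MIC = lowest concentration giving ≥90% fluorescence reduction versus bacterium-only controls.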
As to `Cc1ccc2nc(C)c(C(=O)NCCOCc3ccccc3)n2c1`, the MIC90 was 1.93 µM (≈ 0.624 µg/mL). Same read-out and setting: the value for `Cc1ccc2nc(C)c(C(=O)NCCOc3ccc(Br)cc3)n2c1` was 0.038 µM (≈ 0.0148 µg/mL); that for `Cc1ccc2nc(C)c(C(=O)NCCCNc3ccc(C(C)(C)C)cc3)n2c1` was 1.32 µM (≈ 0.5 µg/mL); that for `COc1ccc(N2CCN(C(=O)c3c(C)nc4ccc(C)cn34)CC2)cc1` was more than 87 µM.

`Cc1ccc2nc(C)c(C(=O)N3CCN(c4ccccn4)CC3)n2c1`: the MIC90 was more than 95 µM.

For the compound `Cc1ccc2nc(C)c(C(=O)N3CCN(c4ccccc4F)CC3)n2c1`, the MIC90 was more than 90 µM.

Regarding `Cc1ccc2nc(C)c(C(=O)NCCNc3ccc(Br)cc3)n2c1`, the MIC90 is 0.64 µM (≈ 0.248 µg/mL). Regarding `NNC(=O)c1ccncc1` [ISONIAZID], the MIC90 worked out at 0.36 µM (≈ 0.0494 µg/mL). Still for that read-out and setting: as for `Cc1ccc2nc(C)c(C(=O)NCCNc3ccc(C(F)(F)F)cc3)n2c1`, the figure is 42.5 µM (≈ 16 µg/mL); as for `Cc1ccc2nc(C)c(C(=O)N3CCN(c4ccc(Cl)cc4)CC3)n2c1`, 43.5 µM (≈ 16 µg/mL). Compound `Cc1ccc2nc(C)c(C(=O)NCCCNc3ccc([N+](=O)[O-])cc3)n2c1` had an MIC90 of more than 87 µM. Still for that read-out and setting: the value for `Cc1ccc2nc(C)c(C(=O)N3CCN(c4ccc(F)cc4)CC3)n2c1` was 90.3 µM (≈ 31.8 µg/mL).

Turning to `Cc1ccc2nc(C)c(C(=O)NCCNc3ccc(Cl)c(F)c3)n2c1`, the MIC90 came out at 1.39 µM (≈ 0.502 µg/mL). Same read-out and setting: the value for `Cc1ccc2nc(C)c(C(=O)NCCNCc3ccccc3)n2c1` was 49.6 µM (≈ 16 µg/mL); that for `Cc1ccc2nc(C)c(C(=O)NCCCNc3ccccc3)n2c1` was 6.21 µM (≈ 2 µg/mL); that for `Cc1ccc2nc(C)c(C(=O)NCCNc3ccc(F)cc3)n2c1` was 1.53 µM (≈ 0.499 µg/mL). The same measure, in the same setting: the value for `COc1ccc(NCCNC(=O)c2c(C)nc3ccc(C)cn23)cc1` was 0.044 µM (≈ 0.0149 µg/mL); that for `Cc1ccn2c(C(=O)NCCCNc3ccc([N+](=O)[O-])cc3)c(C)nc2c1` was more than 87 µM; that for `Cc1ccc2nc(C)c(C(=O)NCCNCc3ccc(Br)cc3)n2c1` was 9.97 µM (≈ 4 µg/mL). Still for that read-out and setting: as for `Cc1ccc2nc(C)c(C(=O)NCCNc3ccccc3F)n2c1`, the figure is 0.76 µM (≈ 0.248 µg/mL); as for `Cc1ccc2nc(C)c(C(=O)NCCN3CCN(c4ccccc4)CC3)n2c1`, 0.66 µM (≈ 0.249 µg/mL). For `Cc1ccc2nc(C)c(C(=O)NCCNc3ccc(C)c(C)c3)n2c1`, the MIC90 amounted to 0.18 µM (≈ 0.0606 µg/mL).

`COc1ccc(NCCNC(=O)c2c(C)nc3cc(C)ccn23)cc1` displayed an MIC90 of 47.3 µM (≈ 16 µg/mL). The compound `Cc1ccc2nc(C)c(C(=O)NCCCNc3ccc(F)cc3)n2c1` gave an MIC90 of 1.47 µM (≈ 0.5 µg/mL). On the same count and under the same terms, the value for `Cc1ccn2c(C(=O)NCCCNc3ccc(C(C)(C)C)cc3)c(C)nc2c1` was 10.6 µM (≈ 4 µg/mL). The same measure, in the same setting: the value for `Cc1ccc2nc(C)c(C(=O)NCCNc3cccc(C(F)(F)F)c3)n2c1` was 5.31 µM (≈ 2 µg/mL); that for `Cc1ccc2nc(C)c(C(=O)N3CCN(c4ccc(F)cc4F)CC3)n2c1` was more than 86 µM; that for `Cc1ccc2nc(C)c(C(=O)NCCNc3ccc(C(C)(C)C)cc3)n2c1` was 0.041 µM (≈ 0.0149 µg/mL). On the same count and under the same terms, as for `Cc1ccc2nc(C)c(C(=O)NCCCOc3ccc(Br)cc3)n2c1`, the figure is 0.62 µM (≈ 0.249 µg/mL). With `Cc1ccn2c(C(=O)NCCCNc3ccccc3)c(C)nc2c1`, the MIC90 was 12.4 µM (≈ 4.01 µg/mL). Take `CO[C@H]1/C=C/O[C@@]2(C)Oc3c(C)c(O)c4c(O)c(c(/C=N/N5CCN(C)CC5)c(O)c4c3C2=O)NC(=O)/C(C)=C\C=C\[C@H](C)[C@H](O)[C@@H](C)[C@@H](O)[C@@H](C)[C@H](OC(C)=O)[C@@H]1C` [RIFAMPIN]: the MIC90 was determined as 0.071 µM (≈ 0.0584 µg/mL). With `Cc1ccc2nc(C)c(C(=O)NCCNc3ccccc3)n2c1`, the MIC90 amounted to 0.81 µM (≈ 0.25 µg/mL). On to `Cc1ccc2nc(C)c(C(=O)N3CCN(c4ccc(Br)cc4)CC3)n2c1`, for which the MIC90 is more than 77 µM. Still for that read-out and setting: as for `Cc1ccc2nc(C)c(C(=O)NCCNc3ccc([N+](=O)[O-])cc3)n2c1`, the figure is more than 90 µM; as for `Cc1ccc2nc(C)c(C(=O)N3CCC(c4ccc(F)cc4)CC3)n2c1`, 90.3 µM (≈ 31.7 µg/mL); as for `Cc1ccc2nc(C)c(C(=O)N3CCN(c4ccc([N+](=O)[O-])cc4)CC3)n2c1`, 84.4 µM (≈ 32 µg/mL). The same measure, in the same setting: as for `Cc1ccc(N2CCN(C(=O)c3c(C)nc4ccc(C)cn34)CC2)cc1`, the figure is 46 µM (≈ 16 µg/mL). In the case of `Cc1ccc2nc(C)c(C(=O)N3CCN(c4ccccc4)CC3)n2c1`, the MIC90 amounted to 95.4 µM (≈ 31.9 µg/mL). Still for that read-out and setting: the value for `Cc1ccc2nc(C)c(C(=O)N3CCN(c4ccncc4)CC3)n2c1` was 95 µM (≈ 31.9 µg/mL); that for `Cc1ccc2nc(C)c(C(=O)NCCOCc3ccc(Br)cc3)n2c1` was 0.62 µM (≈ 0.249 µg/mL).

Test system in a further data set: not listed separately
Kind of data set: Cytotoxicity against African green monkey Vero cells assessed as decrease in cell viability after 72 hrs by MTT assay. The class given is cell-based. Particulars: chlorocebus sabaeus. A digest of the protocol:
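Vero cells grown in MEM with Earle's salts plus 10% FBS, 37 °C, 5% CO2; seeded at 1 × 10⁴ cells per well, allowed 24 h recovery, then medium replaced with assay medium with or without compound (1000 to 4 μg/mL). After 72 h exposure, viability read by MTT; CC50 calculated by Bliss analysis.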
`COc1ccc(NCCNC(=O)c2c(C)nc3ccc(C)cn23)cc1`: the CC50 at 72 h came to 193 µM. Consider `Cc1ccc2nc(C)c(C(=O)NCCNc3ccc(C(C)(C)C)cc3)n2c1`, for which the CC50 at 72 h stood at 57.6 µM.

(Values after ChEMBL document CHEMBL4118065, “Design, synthesis and antimycobacterial activity of novel imidazo[1,2-a]pyridine-3-carboxamide derivatives” (Eur J Med Chem, 2017).)
